The record followed here is ChEMBL document CHEMBL1125535, “Benzothiazole hydroxy ureas as inhibitors of 5-lipoxygenase: use of the hydroxyurea moiety as a replacement for hydroxamic acid” (J Med Chem, 1992).

In experiment [1] the target is T1, Polyunsaturated fatty acid 5-lipoxygenase (Homo sapiens, UniProt P09917).
T1 sequence (P09917 whole entry): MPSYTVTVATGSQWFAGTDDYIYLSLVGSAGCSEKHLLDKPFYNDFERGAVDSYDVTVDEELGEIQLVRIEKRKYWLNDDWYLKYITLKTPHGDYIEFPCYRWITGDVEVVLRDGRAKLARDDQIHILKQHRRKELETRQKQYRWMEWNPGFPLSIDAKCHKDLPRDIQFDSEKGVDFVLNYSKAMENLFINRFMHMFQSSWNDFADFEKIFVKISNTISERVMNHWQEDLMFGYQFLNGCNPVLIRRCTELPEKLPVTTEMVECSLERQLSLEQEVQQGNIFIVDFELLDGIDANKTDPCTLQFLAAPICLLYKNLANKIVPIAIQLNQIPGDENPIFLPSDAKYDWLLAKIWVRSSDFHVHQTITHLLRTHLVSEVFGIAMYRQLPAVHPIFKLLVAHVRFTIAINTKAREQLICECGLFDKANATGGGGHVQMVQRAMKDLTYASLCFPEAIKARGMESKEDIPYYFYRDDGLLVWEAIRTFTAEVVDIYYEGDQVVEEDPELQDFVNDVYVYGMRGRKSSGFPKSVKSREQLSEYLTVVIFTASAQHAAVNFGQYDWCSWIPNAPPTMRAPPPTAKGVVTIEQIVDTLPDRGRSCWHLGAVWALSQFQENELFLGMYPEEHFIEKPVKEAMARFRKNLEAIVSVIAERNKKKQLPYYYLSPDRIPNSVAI
As to the kind of experiment: In vitro effective concentration required to inhibit ionophore stimulated-human peripheral blood leukocytes; inactive. In kind it is functional.

Experiment [2] deals with Mus musculus. As to the kind of experiment: In vivo 5-Lipoxygenase inhibitory activity by using mouse zymosan peritonitis model; inactive. In kind it is functional, organism-based. The procedure, abridged:
(§1)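 CD-1 mice (18–25 g) received compound orally in 0.5% methyl cellulose, then 3 mg zymosan-A in 0.5 mL 0.9% saline ip 1 h later. Samples were held on ice ≥30 min and spun at 28000g for 15 min at 4 °C. Supernatants were dried under nitrogen and stored at −70 °C. LTC4 measured by [3H]RIA on a 1:20 dilution.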

The target in experiment [3] is T1, Polyunsaturated fatty acid 5-lipoxygenase. As to the kind of experiment: In vitro inhibition of ionophore stimulated LTB4 release from human peripheral blood leukocytes. In kind it is functional. In outline:
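Leukocytes from pooled human venous blood were isolated by plasmagel sedimentation and erythrocyte lysis, then set to 1×10^6 cells/mL in modified Eagle MEM. Cells were preincubated 5 min at 37 °C with DMSO vehicle or compound, then stimulated 5 min at 37 °C with A23187 (5 µL of 0.1 mM). Reaction stopped on ice with cold Ca-free PBS; supernatant LTB4 measured by [3H]RIA.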

Experiment [4] concerns Mus musculus. As to the kind of experiment: In vivo 5-Lipoxygenase inhibitory activity by using mouse zymosan peritonitis model. In kind it is functional, organism-based. The procedure, abridged:
as §1

As to `CONC(=O)NCCSc1nc2ccccc2s1`, the EC50 entry (in experiment [1]; in the experiment with Mus musculus [2]) was “Not Active” in each case. Regarding `CC(C)N(O)C(=O)NCCCSc1nc2ccccc2s1`, the EC50 is 70 nM in experiment [3] and “Not Active” with Mus musculus [2]. The corresponding values for `O=C(NO)NCCSc1nc2cc(Cl)ccc2s1` are 24500 nM and “Not Active”. In the experiment with Mus musculus [4], `NC1=NN(c2cccc(C(F)(F)F)c2)CC1` [BW-755C] displayed an EC50 of 8.5 mg/kg.

`CN(O)C(=O)NCCSc1nc2cccc(Cl)c2s1`: the EC50 in experiment [3] was 530 nM; in the experiment on Mus musculus [2], “Not Active”. On to `CN(O)C(=O)CCSc1nc2cc(Cl)ccc2s1`, for which, in experiment [3], the EC50 worked out at 20 nM. Regarding `CC(C)N(O)C(=O)NCCSc1nc2cc(Cl)ccc2s1`, the values for the EC50 (in experiment [3]; in the experiment with Mus musculus [2]) were 70 nM and “Not Active”, respectively. On to `CN(O)C(=O)NCCSc1nc2cc(C(F)(F)F)ccc2s1`, for which the results for the EC50 (in experiment [3]; in the experiment on Mus musculus [2]) were 3200 nM and “Not Active”, respectively.

On to `CN(O)C(=O)NCCSc1nc2ccccc2s1`, for which the results for the EC50 (in experiment [3]; in the experiment on Mus musculus [4]) were 90 nM and 41 mg/kg, respectively. In the same order, the values of `COc1ccc(-n2nc(CCC(=O)N(C)O)cc2-c2ccc(Cl)cc2)cc1` [TEPOXALIN] are 70 nM and 44.5 mg/kg. For the compound `CCOc1ccc2nc(SCCNC(=O)N(C)O)sc2c1`, the EC50 was 110 nM in experiment [3] and “Not Active” with Mus musculus [2]. For `CN(O)C(=O)NCSc1nc2ccccc2s1`, the EC50 was 1070 nM in experiment [3] and 65.9 mg/kg in the experiment with Mus musculus [4]. The corresponding values for `CN(O)C(=O)NCCCSc1nc2ccccc2s1` are 45 nM and 23 mg/kg. As to `O=C(NO)NCCSc1nc2ccccc2s1`, the figures for the EC50 (in experiment [3]; in the experiment with Mus musculus [2]) were 5200 nM and “Not Active”, respectively. Consider `CCOc1ccc2nc(SCCNC(=O)N(O)C(C)C)sc2c1`, for which the EC50 in experiment [3] is 390 nM; in the experiment on Mus musculus [2] it was “Not Active”. In the same order, the values of `CC(C)c1ccc2nc(SCCNC(=O)N(C)O)sc2c1` are 160 nM and “Not Active”. On to `CN(O)C(=O)NCCSc1nc2cc(Cl)ccc2s1`, for which the EC50 came out at 20 nM in experiment [3] and 23.1 mg/kg in the experiment on Mus musculus [4]. In the case of `CNC(=O)CCSc1nc2ccccc2s1`, in experiment [1], the EC50 entry is recorded as “Not Active”.

`CC(c1cc2ccccc2s1)N(O)C(N)=O` (stereo not drawn) [ZILEUTON] yielded an EC50 with Mus musculus [4] of 1.6 mg/kg. Regarding `CN(O)C(=O)/C=C/Sc1nc2ccccc2s1`, the EC50 in experiment [3] came out at 130 nM.

With `CN(O)C(=O)CSc1nc2ccccc2s1`, the EC50 in experiment [3] was 70 nM. In the case of `CON(C)C(=O)NCCSc1nc2ccccc2s1`, the EC50 entry (in experiment [1]; in the experiment with Mus musculus [2]) was “Not Active” each time.

Regarding `CC(C)N(O)C(=O)NCCSc1nc2ccccc2s1`, the EC50 in experiment [3] is 130 nM; in the experiment with Mus musculus [2], “Not Active”. As for `CNC(=O)NCCSc1nc2ccccc2s1`, the EC50 entry (in experiment [1]; with Mus musculus [2]) was “Not Active” each time. As for `CN(O)C(=O)CCSc1nc2ccccc2s1`, the EC50 in experiment [3] stood at 39 nM.
